The source made the active and inactive calls. The calls are words filed in the database; no cut-off is given here.

In assay [1] the target is T1, TCP pilus virulence regulatory protein (Vibrio cholerae serotype O1 (strain ATCC 39541 / Classical Ogawa 395 /O395)) (UniProt A5F384).
T1 sequence (whole entry): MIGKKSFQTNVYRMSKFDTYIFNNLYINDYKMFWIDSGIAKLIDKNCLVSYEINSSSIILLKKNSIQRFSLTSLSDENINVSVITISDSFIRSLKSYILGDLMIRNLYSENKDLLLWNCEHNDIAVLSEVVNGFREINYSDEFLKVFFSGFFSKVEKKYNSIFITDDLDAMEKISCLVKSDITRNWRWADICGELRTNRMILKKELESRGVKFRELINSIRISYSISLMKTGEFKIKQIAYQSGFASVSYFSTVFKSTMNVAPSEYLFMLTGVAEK
The assay can be described thus: Inhibition of Vibrio cholerae wild type ToxT-mediated transcription of ctx promoter at 50 uM.

The target of assay [2] is T1, TCP pilus virulence regulatory protein (Vibrio cholerae serotype O1 (strain ATCC 39541 / Classical Ogawa 395 /O395)). The experiment in a line: Inhibition of Vibrio cholerae wild type ToxT N-terminal domain dimerization expressed in Escherichia coli assessed as beta-galatosidase reporter gene expression at 10 uM by bacterial two-hybrid system. The gist of the method:
(§1)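 Bacterial two-hybrid: identical toxT N-terminal segments fused to Zif (pACTrAp-Zif) and ω (pBRGpω) and co-transformed into E. coli KDZif1ZΔtolC. Cultures grown overnight with or without 10 μM IPTG and virstatin (10–50 μM), then subcultured into the same conditions. lacZ reporter activity measured by β-galactosidase assay in triplicate; a representative experiment is reported.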
(A reporter such as luciferase makes a cellular process visible.)

For assay [3] the target is unchanged. The experiment in a line: Inhibition of Vibrio cholerae wild type ToxT N-terminal domain dimerization expressed in Escherichia coli assessed as beta-galatosidase reporter gene expression at 20 uM by bacterial two-hybrid system. In a few lines: as §1
For assay [4] the target is unchanged. The experiment in a line: Inhibition of Vibrio cholerae wild type ToxT N-terminal domain dimerization expressed in Escherichia coli assessed as beta-galatosidase reporter gene expression at 35 uM by bacterial two-hybrid system. The gist of the method:
as §1

Assay [5] has the same target. The experiment in a line: Inhibition of Vibrio cholerae wild type ToxT N-terminal domain dimerization expressed in Escherichia coli assessed as beta-galatosidase reporter gene expression at 50 uM by bacterial two-hybrid system. In a few lines: as §1
Assay [6] deals with Vibrio cholerae. The assay can be described thus: Inhibition of Vibrio cholerae ToxT L113P mutant N-terminal domain dimerization expressed in Escherichia coli assessed as beta-galatosidase reporter gene expression at 10 uM by bacterial two-hybrid system. The gist of the method: as §1
Assay [7] deals with T1, TCP pilus virulence regulatory protein (Vibrio cholerae serotype O1 (strain ATCC 39541 / Classical Ogawa 395 /O395)). The experiment in a line: Inhibition of ToxT-mediated transcriptional activation of tcpA promoter in Vibrio cholerae O395deltalacZ assessed as beta-galactosidase expression at 100 uM relative to control. Further details: scale not given: the % may be the effect or the level left.

The target is the same in assay [8]. The experiment in a line: Inhibition of ToxT-mediated transcriptional activation of acfD promoter in Vibrio cholerae O395deltalacZ assessed as beta-galactosidase expression at 100 uM relative to control. Details: scale not given: the % may be the effect or the level left.
Assay [9] shares this target. The experiment in a line: Inhibition of ToxT-mediated transcriptional activation of ctxAB promoter in Vibrio cholerae O395deltalacZ assessed as beta-galactosidase expression at 100 uM relative to control. Details: scale not given: the % may be the effect or the level left.
Assay [10] shares this target. The experiment in a line: Inhibition of ToxT-mediated transcriptional activation of tagA promoter in Vibrio cholerae O395deltalacZ assessed as beta-galactosidase expression at 100 uM relative to control. Further details: scale not given: the % may be the effect or the level left.
Assay [11] shares this target. The experiment in a line: Inhibition of ToxT-mediated transcriptional activation of tcpI promoter in Vibrio cholerae O395deltalacZ assessed as beta-galactosidase expression at 100 uM relative to control. Details: scale not given: the % may be the effect or the level left.
For assay [12] the target is unchanged. The assay can be described thus: Inhibition of ToxT-mediated transcriptional activation of acfA promoter in Vibrio cholerae O395deltalacZ assessed as beta-galactosidase expression at 100 uM relative to control. Further details: scale not given: the % may be the effect or the level left.
For assay [13] the target is unchanged. The experiment in a line: Inhibition of ToxT-mediated transcriptional activation of aldA promoter in Vibrio cholerae O395deltalacZ assessed as beta-galactosidase expression at 100 uM relative to control. Details: scale not given: the % may be the effect or the level left.
Assay [14] shares this target. The assay can be described thus: Inhibition of maltose binding protein-fused Vibrio cholerae ToxT monomer by gel filtration method. A general note: SEC sorts molecules by how far they enter the pores of the column.
For assay [15], the system named is Vibrio cholerae. The assay can be described thus: Inhibition of maltose binding protein-fused Vibrio cholerae ToxT L113P mutant monomer by gel filtration method.

As for `O=C(O)CCN1C(=O)c2cccc3cccc(c23)C1=O`, in assay [1], the outcome was Active.

As to `O=C(O)CCCN1C(=O)c2cccc3cccc(c23)C1=O`, the result in [2], in [3], in [4], in assay [5], in [1] and in assay [14] was Active. The outcome in the assay on Vibrio cholerae [6] and in the assay with Vibrio cholerae [15] was inactive. Also, the Activity worked out at 3% in assay [7]; 3% in assay [8]; 3% in assay [9]; 3% in [10]; 15% in assay [11]; 15% in assay [12]. In assay [13], the Activity is 15%.

For `O=C(O)C1CCCC(N2C(=O)c3cccc4cccc(c34)C2=O)C1` (centres undefined), the result in assay [1] was Active.

Consider `O=C(O)CN1C(=O)c2cccc3cccc(c23)C1=O`, for which the outcome in assay [1] was Active.

For the compound `COC(=O)CCCN1C(=O)c2cccc3cccc(c23)C1=O`, the result in assay [1] was Active.

The values are drawn from ChEMBL document CHEMBL1147057, “Virstatin inhibits dimerization of the transcriptional activator ToxT” (Proc Natl Acad Sci U S A, 2007).
